In ChEMBL document CHEMBL2401717, “Synthesis and bioactive evaluation of novel hybrids of metronidazole and berberine as new type of antimicrobial agents and their transportation behavior by human serum albumin” (Bioorg Med Chem, 2013):

Legend:
Albumin [1] = target: T1, Albumin (Homo sapiens, UniProt P02768); test: Binding affinity to human serum albumin assessed as decrease in fluorescence quenching at 286K by UV-Vis spectroscopy; format: ADME; conditions: isolated protein
How it was run: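 Fluorescence of HSA fixed at 1.0 × 10^-5 mol L^-1, titrated with compound in 0.2 × 10^-5 mol L^-1 steps. Excitation 295 nm, emission scanned 300–450 nm, slits 2.5 nm, 1.0 cm quartz cells. Spectra recorded at several temperatures (286, 295, 298, 304, 310 K are cited in places). Data fitted by Stern–Volmer, modified Stern–Volmer and Scatchard equations to give binding constants and site number.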

Albumin [2] = target: T1, Albumin; test: Binding affinity to human serum albumin by UV-Vis spectrophotometry; format: ADME; conditions: isolated protein
How it was run: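 HSA UV–vis absorption spectrum compared with the difference spectrum of HSA–compound complex minus compound at equal concentration; recorded at room temperature in 1.0 cm quartz cells.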

[3] = Stability of the compound at pH 6.5 to 8.5 after 30 mins by UV spectrophotometry; format: physicochemical; conditions: buffer, pH 6.5, 0.5 h
How it was run: (§1)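 Stability followed by UV spectrometry across pH 6.5–8.5 and temperatures 30–80 °C.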

[4] = Stability of the compound at 30 to 80 degC after 30 mins by UV spectrophotometry; format: physicochemical; conditions: 0.5 h; how it was run: as §1
[5] = Solubility of the compound in phosphate buffer at pH 7.5 after 20 hrs by UV spectrophotometry; format: physicochemical
How it was run: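 Phosphate buffer pH 7.5 added to solid; suspension sonicated 10 min, then shaken at room temperature for 20 h and centrifuged. Supernatant concentration read by UV absorbance against a regression calibration curve (278 and 340 nm).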

[6] = Octanol-water partition coefficient, log P of the compound after 24 hrs by UV-Vis spectrophotometry; format: physicochemical
Candida [7] = test: Ratio of fluconazole MIC to compound MIC for Candida mycoderma; format: functional
How it was run: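 MICs for the compound and for fluconazole against Candida mycoderma were measured in parallel by twofold broth microdilution in 96-well plates, following NCCLS guidance, in triplicate. The ratio was then taken from the two MICs.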

Pseudomonas aeruginosa [8] = test: Ratio of clinafloxacin MIC to compound MIC for Pseudomonas aeruginosa; format: functional
Candida [9] = test: Antifungal activity against Candida mycoderma after 24 hrs by twofold broth dilution method; format: functional
How it was run: (§2)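 MIC by NCCLS-recommended twofold broth microdilution, run in triplicate. Strains: B. subtilis ATCC6633, E. coli DH52, M. luteus ATCC4698, P. vulgaris ATCC6896, S. dysenteriae, S. aureus ATCC25923, MRSA N315, C. albicans ATCC76615, C. mycoderma. References were chloromycin, norfloxacin and berberine for bacteria, and fluconazole for fungi.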

Proteus vulgaris = test: Antibacterial activity against Proteus vulgaris after 24 hrs by twofold broth dilution method; format: functional; how it was run: as §2
Candida albicans = test: Antifungal activity against Candida albicans after 24 hrs by twofold broth dilution method; format: functional; how it was run: as §2
Pseudomonas aeruginosa [10] = test: Antibacterial activity against Pseudomonas aeruginosa after 24 hrs by twofold broth dilution method; format: functional
How it was run: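 Twofold broth dilution in 96-well microplates following NCCLS guidance; MIC read as the endpoint; tests run in triplicate.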

Shigella dysenteriae = test: Antibacterial activity against Shigella dysenteriae after 24 hrs by twofold broth dilution method; format: functional; how it was run: as §2
Escherichia coli [11] = test: Antibacterial activity against Escherichia coli DH52 after 24 hrs by twofold broth dilution method; format: functional; conditions: DH52, 24 h; how it was run: as §2
Micrococcus luteus = test: Antibacterial activity against Micrococcus luteus ATCC 4698 after 24 hrs by twofold broth dilution method; format: functional; conditions: ATCC 4698, 24 h; how it was run: as §2
Bacillus subtilis [12] = test: Antibacterial activity against Bacillus subtilis after 24 hrs by twofold broth dilution method; format: functional; how it was run: as §2
Staphylococcus aureus [13] = test: Antibacterial activity against Staphylococcus aureus ATCC 25923 after 24 hrs by twofold broth dilution method; format: functional; conditions: ATCC 25923, 24 h; how it was run: as §2
Staphylococcus aureus [14] = test: Antibacterial activity against methicillin-resistant Staphylococcus aureus N315 after 24 hrs by twofold broth dilution method; format: functional; conditions: N315, 24 h; how it was run: as §2
Escherichia coli [15] = test: Ratio of chloromycin MIC to compound MIC for Escherichia coli DH52; format: functional
Bacillus subtilis [16] = test: Ratio of chloromycin MIC to compound MIC for Bacillus subtilis; format: functional
Staphylococcus aureus [17] = test: Ratio of berberin MIC to compound MIC for Staphylococcus aureus ATCC 25923; format: functional
Staphylococcus aureus [18] = test: Ratio of chloromycin MIC to compound MIC for Staphylococcus aureus ATCC 25923; format: functional

T1 sequence (P02768 whole entry): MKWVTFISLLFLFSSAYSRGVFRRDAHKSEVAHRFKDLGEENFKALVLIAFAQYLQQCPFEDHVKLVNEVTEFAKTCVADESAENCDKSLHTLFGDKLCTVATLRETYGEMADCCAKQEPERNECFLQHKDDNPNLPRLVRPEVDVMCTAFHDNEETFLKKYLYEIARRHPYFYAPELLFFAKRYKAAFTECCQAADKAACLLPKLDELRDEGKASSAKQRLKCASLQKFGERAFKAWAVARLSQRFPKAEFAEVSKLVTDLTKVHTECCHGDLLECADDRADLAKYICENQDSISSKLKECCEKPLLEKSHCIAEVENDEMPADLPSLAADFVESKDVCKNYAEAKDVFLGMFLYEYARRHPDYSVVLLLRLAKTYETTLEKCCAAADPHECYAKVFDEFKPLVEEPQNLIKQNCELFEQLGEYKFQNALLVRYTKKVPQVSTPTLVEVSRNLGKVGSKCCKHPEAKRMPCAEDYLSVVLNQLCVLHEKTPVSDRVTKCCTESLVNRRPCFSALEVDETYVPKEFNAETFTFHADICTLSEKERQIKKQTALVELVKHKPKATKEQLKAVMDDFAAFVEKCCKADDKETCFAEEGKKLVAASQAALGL

| Structure (SMILES) | Stability [3] | Stability [4] | solubility at 20 h [5] | logP at 24 h [6] | MIC (Candida [9]) | MIC (Proteus vulgaris) | MIC (Candida albicans) | MIC (Pseudomonas aeruginosa [10]) | MIC (Shigella dysenteriae) | MIC (Escherichia coli [11]) | MIC (Micrococcus luteus) | MIC (Bacillus subtilis [12]) | MIC (Staphylococcus aureus [13]) | MIC (Staphylococcus aureus [14]) | further results |
| --- | --- | --- | --- | --- | --- | --- | --- | --- | --- | --- | --- | --- | --- | --- | --- |
| COc1ccc2cc3[n+](cc2c1OCCN(CCn1cncc1[N+](=O)[O-])Cc1ccc(F)cc1F)CCc1cc2c(cc1-3)OCO2.[Cl-] | Stable | Stable | 98.1 µg/mL | 0.52 | 1 µg/mL | 4 µg/mL | 8 µg/mL | 8 µg/mL | 4 µg/mL | 8 µg/mL | 8 µg/mL | 32 µg/mL | 8 µg/mL | 16 µg/mL | Activity (Albumin [1]): Active; Activity (Albumin [2]): Active; Ratio (Candida [7]): 4; Ratio (Pseudomonas aeruginosa [8]): 2 |
| COc1ccc2cc3[n+](cc2c1OCCN(CCn1cncc1[N+](=O)[O-])Cc1ccccc1Cl)CCc1cc2c(cc1-3)OCO2.[Cl-] | Stable | Stable | 86.4 µg/mL | 0.56 | 32 µg/mL | 16 µg/mL | 4 µg/mL | 8 µg/mL | 8 µg/mL | 4 µg/mL | 32 µg/mL | 4 µg/mL | 2 µg/mL | 8 µg/mL | Ratio (Escherichia coli [15]): 4; Ratio (Bacillus subtilis [16]): 4; Ratio (Staphylococcus aureus [17]): 8; Ratio (Staphylococcus aureus [18]): 8 |
